Results: ChEMBL document CHEMBL1129943, “5-aminocoumarans: dual inhibitors of lipid peroxidation and dopamine release with protective effects against central nervous system trauma and ischemia” (J Med Chem, 1997)

Tests used:
Format in all cases: functional
[1] = species: Rattus norvegicus; assay: Inhibition of lipid peroxidation by rat liver microsomes; set-up: concentration or dose not given beside the values; settings: dose or concentration not given here
Method in brief: (§1)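 Rat liver microsomes (S-9), 0.3 mg protein in 40 mM Tris-malate pH 7.4. Peroxidation started with a 1:1 mix of FeCl2 (0.25 mM) and NADPH (3 mM), then 1 h at 37 °C. Compound in DMSO added before incubation, tested up to 1 μM final. Thiobarbituric acid method read-out. Activity relative to DMSO vehicle; IC50 from four concentrations by nonlinear regression, otherwise % inhibition at 1 μM.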

[2] = species: Mus musculus; assay: Peroral dose required to reduce by 50% the score of excitatory behavior induced by intrathecal injection of ferrous chloride in mice; settings: central, read-out: ID50 (the source's name)
Method in brief: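 Male Slc:ICR mice, 5 weeks old, 10 per dose. Compound given orally 30 min before intrathecal 5 μL of 50 mM FeCl2 in saline (between L6 and S1). Vehicle was water, or 0.5% gum arabic suspension. Behaviour scored 0–5 (biting to death) from 15 min to 1 h. ID50 from three or four doses, relative to vehicle score.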

[3] = species: Rattus norvegicus; assay: Concentration required to reduce by 50% the amount of lipid peroxide formed in rat liver microsomes; method in brief: as §1
[4] = test system: Mus musculus; assay: Locomotor activity was measured in mice after 1 hour administration of methamphetamine; set-up: unit not given here
[5] = species: Mus musculus; assay: Percentage increase of locomotor activity in mice

| SMILES | inhibition [1] [%] | ED50 [2] [mg/kg] | IC50 [3] [nM] | Locomotor activity [4] | Increase [5] [%] |
| --- | --- | --- | --- | --- | --- |
| Cc1c(C)c2c(c(C)c1NC=O)CC(C)(C)O2 | 0 | > 100 |  |  |  |
| CC(=O)Nc1c(C)c(C)c2c(c1C)CC(C)(C)O2 | -2 | > 100 |  |  |  |
| CCCc1ccc(C2c3c(C)c(N)c(C)c(C)c3OC2(C)C)cc1 (stereo unspecified) |  | > 50 | 290 |  |  |
| Cc1c(C)c2c(c(C)c1N)CC(C)(COCc1ccccc1)O2 (stereo unspecified) |  | 18.6 | 280 | 1657 | 64 |
| Cc1c(C)c2c(c(C)c1N)CC(C)(CNCCCCc1ccccc1)O2 (stereo unspecified) |  | 17 | 80 |  |  |
| Cc1ccc(C2c3c(C)c(N)c(C)c(C)c3OC2(C)C)cc1 (stereo unspecified) |  | > 50 | 300 |  |  |
| Cc1c(C)c2c(c([N+](=O)[O-])c1N)CC(C)(C)O2 | 0 | > 100 |  |  |  |
| Cc1c(N)c(C)c2c(c1CN1CCCCC1)OC(C)(C)C2 | 3 | > 50 |  |  |  |
| CC(C)=Cc1c(C)c(N)c(C)c2c1OC(C)(C)C2 |  | 21.9 | 300 |  |  |
| Cc1c(C)c2c(c(C)c1N)C(c1ccc(C(C)C)cc1)C(C)(C)O2 (stereo unspecified) |  | > 50 | 290 |  |  |
| Cc1c(C)c2c(c(C)c1N)C(C(C)C)C(C)(C)O2 (stereo unspecified) |  | 14 | 290 |  |  |
| Cc1c(N)c(C)c2c(c1CC(C)C)OC(C)(C)C2 |  | 13.3 | 140 |  |  |
| CC1(C)Cc2cc(N)ccc2O1 | 5 | > 100 |  |  |  |
| Cc1c(N)cc2c(c1C)OC(C)(C)C2 | 26 | 24.4 |  |  |  |
| Cc1c(C)c2c(c(C)c1NS(C)(=O)=O)CC(C)(C)O2 | -1 | > 100 |  |  |  |
| Cc1c(C)c2c(c(C)c1Nc1ccc3c(c1)CC(C)(C)O3)CC(C)(C)O2 |  | > 25 | 30 |  |  |
| Cc1c(C)c2c(c(C)c1Nc1ccccc1)CC(C)(C)O2 |  | > 50 | 280 |  |  |
| COC(=O)/C=C\C1(C)Cc2c(C)c(N)c(C)c(C)c2O1 (stereo unspecified) | 38 | > 100 |  |  |  |
| Cc1c(N)c(C)c2c(c1CN(C)C)OC(C)(C)C2 | 4 | > 50 |  |  |  |

| SMILES | inhibition [1] [%] | ED50 [2] [mg/kg] | IC50 [3] [nM] | Locomotor activity [4] | Increase [5] [%] |
| --- | --- | --- | --- | --- | --- |
| Cc1c(C)c2c(c(C)c1N)CC(C)(CSc1ccc(O)cc1)O2 (stereo unspecified) |  | > 50 | 220 |  |  |
| Cc1c(C)c2c(c(C)c1N)CC(C)(CSCCO)O2 (stereo unspecified) | 11 | > 50 |  |  |  |
| Cc1ccc(S(=O)(=O)Nc2c(C)c(C)c3c(c2C)CC(C)(C)O3)cc1 | 3 | > 100 |  |  |  |
| Cc1c(C)c2c(c(C)c1N)CC(C)(CNCCc1ccccc1)O2 (stereo unspecified) |  | 14.2 | 290 |  |  |
| CCC(=O)Nc1c(C)c(C)c2c(c1C)CC(C)(C)O2 | 1 | > 100 |  |  |  |
| Cc1cc2c(c(C)c1N)CC(C)(C)O2 | 14 | 16.3 |  |  |  |
| Cc1c(C)c2c(c(C)c1Nc1cccnc1)CC(C)(C)O2 | 4 | > 50 |  |  |  |
| Cc1c(C)c2c(c(C)c1N)CC(C)(C[S+]([O-])c1ccccc1)O2 (stereo unspecified) |  | 31.3 | 660 |  |  |
| CCOC(=O)Nc1c(C)c(C)c2c(c1C)CC(C)(C)O2 | 1 | > 100 |  |  |  |
| Cc1cc(N)c(C)c2c1OC(C)(C)C2 | 19 | 32.3 |  |  |  |
| Cc1c(C)c2c(c(C)c1N)CC(C)(CSCCC(=O)O)O2 (stereo unspecified) | 0 | 43 |  |  |  |
| Cc1c(C)c2c(c(C)c1Nc1ccc(Cl)cc1)CC(C)(C)O2 |  | > 50 | 300 |  |  |
| Cc1c(C)c2c(c(N(C)C)c1N)CC(C)(C)O2 |  | 22.3 | 550 |  |  |
| Cc1c(C)c2c(c(N)c1N)CC(C)(C)O2 |  | > 50 | 300 |  |  |
| CCCCCc1ccc(C2c3c(C)c(N)c(C)c(C)c3OC2(C)C)cc1 (stereo unspecified) |  | 42.2 | 50 |  |  |
| CCNc1c(C)c(C)c2c(c1C)CC(C)(C)O2 | 16 | 38.9 |  |  |  |
| Cc1c(C)c2c(c(C)c1N)CC(C)(CS(=O)(=O)c1ccccc1)O2 (stereo unspecified) |  | 36.6 | 800 |  |  |
| CCCNc1c(C)c(C)c2c(c1C)CC(C)(C)O2 | 24 | 51.1 |  |  |  |
